# Screening data (PubChem)
# M1 antag: blocks the rat M1 muscarinic receptor response to acetylcholine; P08482; hit rate 3.4% among 64,000; B-score at 10 µM; CHO-M1 cells, Fluo-4 calcium, ACh EC80 antagonist mode; stronger effect = lower value;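 active = calcium fluorescence response, raw or row-and-column corrected B-score, differing from the plate sample mean either way at a set confidence level, mostly lower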
# S1P1 ag-PAM: S1P1 (human) agonism or agonism potentiation; hit rate 0.57% among 56,000; AID 449; P21453; activation, % at 9.5 µM; S1P1 CRE-bla cells, forskolin, beta-lactamase FRET, potentiator mode; S1P1 agonist co-added at EC20, 2 nM; 100% = saturating reference agonist, 0% = basal;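 active = activation above a cutoff set at the mean activation of all tested compounds plus 3 SD, cut at about 54% in these data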;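 also: forskolin at 4 µM as EC80 and the EC20 agonist is SEW2871; 100% = SEW2871 at its EC100 plus forskolin at EC80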
# S1P3 ag: activates the human S1P3 receptor. Q99500. S1P3 NFAT-BLA reporter cells, agonism, FRET ratio; relative to 1 µM S1P, basal subtracted. activation, % at 4.5 µM. hit rate 0.1% among 60,000;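 active = activation above the screen-wide mean plus 3 SD, cut at about 4.5% in these data, passing the limit was not always enough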
# Target sequence (Q99500 whole entry, looked up): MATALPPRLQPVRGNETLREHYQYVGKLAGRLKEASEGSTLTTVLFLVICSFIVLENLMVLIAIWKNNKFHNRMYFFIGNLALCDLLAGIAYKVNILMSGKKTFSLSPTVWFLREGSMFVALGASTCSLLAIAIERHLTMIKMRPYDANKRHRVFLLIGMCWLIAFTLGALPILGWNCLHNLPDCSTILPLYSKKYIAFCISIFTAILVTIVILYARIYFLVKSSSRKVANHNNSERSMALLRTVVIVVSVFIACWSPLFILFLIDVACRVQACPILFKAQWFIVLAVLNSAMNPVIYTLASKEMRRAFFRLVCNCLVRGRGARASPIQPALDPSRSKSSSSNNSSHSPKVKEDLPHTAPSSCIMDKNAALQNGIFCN
#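 Material: Human S1P3 NFAT-BLA reporter CHO cells | Incubation: Overnight plating, 4 h compound 37 °C, 2 h substrate RT | Signal: FRET β-lactamase substrate fluorescence, excitation 405 nm, 460/535 nm emission ratio, background-subtracted | Compound: 4.5 µM final, single dose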
# D1 mod: D1 dopamine receptor (human) allosteric modulation. P21728. HEK293 D1, CRE-luciferase, dopamine EC30 potentiation; actives deviate in either direction. B-score at 10 µM. hit rate 5.9% among 58,000;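 active = luminescence count or its row- and column-corrected plate score outside the 99.7% band of the plate's sample wells, on either side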
# M1 agonist: activates the M1 muscarinic receptor | CHO-M1 cells, Fluo-4 calcium fluorescence, agonist mode; stronger effect = higher value | B-score at 10 µM | hit rate 3% among 64,000 | AID 626;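 active = fluorescence rise, raw or as B-score row- and column-corrected plate score, outside the 99.7% band of its plate's samples, either direction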
# M1 antag confirm: confirmation of rat M1 muscarinic receptor antagonists; shares compounds with M1 antag; hit rate 43% among 1,700; CHO-M1 cells, Fluo-4 calcium, ACh EC80 antagonism; stronger effect = lower value; calcium response (max-min fluorescence) at 10 µM;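 active = calcium response below the same-plate mean of wells given acetylcholine alone at its 80%-effect dose, minus 3 SD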;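 also: raw fluorescence intensity difference in arbitrary instrument units and not normalized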
# mGluR4 antag: acts on human mGluR4 in M1 antagonist selectivity test; fluorescence response (max-min) at 10 µM; CHO-mGluR4 calcium flux, Fluo-4 fluorescence, glutamate EC80; stronger effect = lower value; shares compounds with M1 antag; hit rate 0.9% among 1,700;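 active = fluorescence response below the plate's average for near-maximal glutamate wells, less 3 SD of those wells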;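 also: raw unnormalized fluorescence span taken in the window right after glutamate addition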
# * hit, by the source's call; nt = no result shown. A selection: hits, their analogues and other compounds. The true share with any hit is near 11%.
SMILES,M1 antag,S1P1 ag-PAM,S1P3 ag,D1 mod,M1 agonist,M1 antag confirm,mGluR4 antag
CCCCc1nc2ccccc2n2cc3c(=O)n(C)c(=O)n(C)c3c12,-0.0088,-52,0,1.9,-1.2,nt,nt
CCOC(=O)N1CCC(NC(=O)CN2C(=O)C(CC)Oc3ccc(C)cc32)CC1 (centres undefined),-5.7*,-6,-1,1.1,-0.43,665,204
COc1ccc(C(=O)C(CN2CCCC2)c2ccccc2)cc1 (centres undefined),-7.4*,48,-5,nt,0.00053,239*,240
COc1ccc(-c2noc(CSc3nc4ccccc4c(=O)n3-c3ccccc3)n2)cc1OC,-3.9*,nt,-1,nt,0.0052,671,235
COC(=O)c1[nH]c2ccccc2c1NC(=O)CCN1CCN(C2CCCCC2)CC1,-3.7*,-11,-1,-0.43,-0.83,389*,230
Cc1cc(C)n(C(=O)c2cc3ccccc3c(=O)o2)n1,-5.1*,-11,0,0.86,0.18,662,250
S=c1[nH]nc(-c2ccc(Br)cc2)n1Cc1ccco1,-10*,-5,1,-1.2,-0.094,326*,227
CCn1c(CNc2ccc(F)cc2)nnc1SCC(=O)Nc1ccc(OC)cc1OC,0.022,-3,1,0.7,0.021,nt,nt
Cc1ccccc1-n1nnnc1SCC(N)=O,-0.026,4,0,-0.032,-0.41,nt,nt
O=C(CN1CCCC1)Nc1ccc(NC(=O)Nc2ccccc2Cl)cc1,-1.7*,-12,0,-0.83,-0.25,580,277
CN(C)CCCOC(=O)Cc1ccc(Cl)cc1,-2.3*,-6,-1,-0.19,0.046,463,198
Cc1ccccc1OCC(=O)OC(C)CN1CCN(C)CC1 (centres undefined),-5.5*,3,0,-0.035,0.32,641,246
O=C(CN1C(=O)CNC1=O)Nc1cccc(C(F)(F)F)c1,-0.0047,-6,0,2.6,0.17,nt,nt
COc1ccccc1Nc1nc2ccccc2n1C,-4.4*,7,-1,-2.6,0.062,489,209
O=S(=O)(c1ccc2c(c1)OCCO2)N1CCC(O)(c2ccc(Cl)cc2)CC1,-8.7*,37,0,-2,-0.66,475*,260
Cc1ccc(NCc2nnc(SCC(=O)Nc3cccc(O)c3)n2CC2CCCO2)c(C)c1 (centres undefined),0.63,-8,0,-0.71,1.1,nt,nt
CCOC(=O)N1CCC(NC(=O)CSc2cc(=O)n(C)c3ccc(Cl)cc23)CC1,-0.14,-19,1,0.18,0.057,nt,nt
CCc1ccc(-c2nc(CN3CCC(C(=O)N4CCN(c5ccccc5)CC4)CC3)c(C)o2)cc1,-2.9*,22,-2,1.4,0.72,486*,255
O=S(=O)(c1ccccc1)N(C1=NCCS1)S(=O)(=O)c1ccccc1,0.8,4,-1,-0.17,0.17,nt,nt
CN1CCN(Cc2nc3c(c(=O)n(C)c(=O)n3C)n2Cc2ccccc2Cl)CC1,-1.2,-2,0,0.0035,0.094,nt,nt
CCOC(=O)c1[nH]c2ccc(OC)cc2c1NC(=O)CCN1CCC(C)CC1,-1.5*,9,-2,-0.53,0.26,426*,221
Cc1nc2ccccc2nc1N1CCCCC1,1.1,-1,-2,1.2,0.21,nt,nt
CCOc1ccc(Cn2nnc(C(=O)NCc3ccc(OC)cc3)c2N)cc1,-1.6*,-9,-1,0.27,0.35,620,228
Cn1c(CN2CCCCC2)nc2cc(NC(=O)c3ccccc3)ccc21,-2.8*,-1,0,nt,0.034,472,208
CC(=O)N1CCC2(CC1)C(C#N)=C(N)Oc1n[nH]c(CSc3ccc(C)cc3)c12,-2.4*,0,0,-0.13,-0.42,676,127*
SMILES,M1 antag,S1P1 ag-PAM,S1P3 ag,D1 mod,M1 agonist,M1 antag confirm,mGluR4 antag
COc1cccc(C2C3=C(CCCC3=O)Nc3nc4ccccc4n32)c1OC (centres undefined),0.67,-55,-2,1.4,-0.61,nt,nt
CCCCn1c(Cc2ccccc2)n[nH]c1=S,-12*,nt,0,-0.27,-0.46,53*,263
Clc1ccc(OCc2nnc(SCCN3CCCCC3)n2Cc2ccco2)cc1,-13*,-13,-2,-2,0.17,21*,247
CCN1CCN(c2ncnc3sc(C(=O)Nc4ccccc4F)c(C)c23)CC1,-0.84,-18,0,nt,0.83,nt,nt
COc1ccc(Cl)cc1NC(=O)CN1CCC(n2nnc3ccccc32)CC1,nt,-11,0,nt,nt,nt,nt
O=C(NC1CCCC1)c1sc(=S)n2c1[nH]c(=O)c1ccccc12,-1.4,-2,-1,-2.1,0.56,nt,nt
Cc1noc(C)c1COC(=O)c1cccnc1SCC(=O)Nc1ccc2c(c1)OCO2,-6.2*,4,-1,2,-1.6,132*,242
CCOc1ccc(C2c3c(oc4ccccc4c3=O)C(=O)N2c2ccc(C)cn2)cc1OC (centres undefined),0.54,-33,0,2.5,-0.27,nt,nt
CCOc1ccc(Cl)cc1S(=O)(=O)N1CCCC1,0.017,-7,0,-1.5,-0.86,nt,nt
CC(C)(Oc1ccc(Cl)cc1)C(=O)OCC(=O)N1CCCC1,0.063,nt,nt,0.0093,0.76,nt,nt
CCOC(=O)N1CCN(C(=O)c2ccc(CS(=O)(=O)c3ccccc3OC)o2)CC1,-0.038,-5,-1,-0.023,0.07,nt,nt
CCCS(=O)(=O)N1CCCC(C(=O)N2CCN(c3ccccn3)CC2)C1 (centres undefined),-2.6*,-29,0,1.8,0.038,525,191
CCOC(=O)Cc1csc(NC(=O)CCc2ccc(S(=O)(=O)N3CCOCC3)cc2)n1,-3.1*,-13,0,-2.8,0.66,571,216
Cc1ccc(C(C)C)c(OCC(O)CN2CCOCC2)c1 (centres undefined),-0.62,-2,-1,0.21,0.29,nt,nt
CC(=O)Nc1ccc(Nc2nc(C)nc3c2oc2ccccc23)cc1,nt,-59,0,nt,nt,nt,nt
Cc1c(NS(=O)(=O)c2cccc3nsnc23)c(=O)n(-c2ccccc2)n1C,-0.25,14,-3,0.099,0.089,nt,nt
COc1ccc2oc(C(=O)c3ccccc3)c(NC(=O)CN3CCN(C)CC3)c2c1,-3.2*,-2,-1,0.12,0.23,416,252
CCOC(=O)N1CCC(NC(=O)Cn2ncn3c(cc4sc(CC)cc43)c2=O)CC1,0.71,-16,0,0.84,1.1,nt,nt
O=C(Nc1ccc2c(c1)OCCO2)C1CCCN(S(=O)(=O)c2cccnc2)C1 (centres undefined),-0.45,-3,-3,-0.034,-0.12,nt,nt
CCNc1nc(NC(C)C)nc(N(C#N)C(C)C(=O)N(C)C)n1 (centres undefined),0.19,-17,0,nt,-0.19,nt,nt
CC(C)N(CCCNC(=O)C1CCN(S(=O)(=O)N2CCOCC2)CC1)Cc1ccccc1,-3.8*,-12,1,-0.48,0.058,421,208
CCn1c(Sc2ccc(N)cc2Cl)nc2ccccc21,-0.35,nt,1,nt,-0.99,nt,nt
Cc1ccc(-c2noc(CCC(=O)N(C)c3ccccc3C)n2)cc1,-1.6,-42,-2,-0.061,-0.26,nt,nt
